Assay results from ChEMBL document CHEMBL1130336, “Polyanion inhibitors of human immunodeficiency virus and other viruses. 6. Micelle-like anti-HIV polyanionic compounds based on a carbohydrate core” (J Med Chem, 1997).

Legend:
E6SM [1] = experiment: Concentration required to cause a microscopically detectable alteration of normal E6SM cell morphology; format: functional, cell-based; settings: Homo sapiens, read-out: IC50
Outline: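 Minimum cytotoxic concentration, read microscopically as the level that causes a detectable alteration of normal cell morphology.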

HeLa [2] = experiment: Concentration required to reduce vesicular stomatitis virus-inducted cytopathicity by 50% (HeLa cells); format: functional, cell-based; settings: Homo sapiens
Vero [3] = experiment: Concentration required to reduce sindbis virus-inducted cytopathicity by 50% (Vero cells); format: functional, cell-based; settings: Chlorocebus sabaeus
E6SM [4] = experiment: Concentration required to reduce herpes simplex virus-1TK( B2006) inducted cytopathicity by 50% (E6SM cells); format: functional, cell-based; settings: Homo sapiens
Outline: (§1)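 Virus was added in the presence of compound, and the cells were incubated until cytopathic effect was scored. The value is the concentration that reduces virus-induced CPE by 50%.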

Vero [5] = experiment: Concentration required to reduce parainfluenza-3 virus-inducted cytopathicity by 50% (Vero cells); format: functional, cell-based; settings: Chlorocebus sabaeus
Vaccinia virus = experiment: Concentration required to reduce vaccinia virus-inducted cytopathicity by 50% (E6SM cells); format: functional, organism-based, Orthopoxvirus vaccinia
E6SM [6] = experiment: Concentration required to reduce herpes simplex virus-1TK (McIntyre) inducted cytopathicity by 50% (E6SM cells); format: functional, cell-based; settings: Homo sapiens; outline: as §1
E6SM [7] = experiment: Concentration required to reduce herpes simplex virus-1TK (VMW1837) inducted cytopathicity by 50% (E6SM cells); format: functional, cell-based; settings: Homo sapiens; outline: as §1
E6SM [8] = experiment: Concentration required to reduce herpes simplex virus-2(G) inducted cytopathicity by 50% (E6SM cells); format: functional, cell-based; settings: Homo sapiens; outline: as §1
Vero [9] = experiment: Concentration required to reduce Junin virus-inducted cytopathicity by 50% (Vero cells); format: functional, cell-based; settings: Chlorocebus sabaeus
MT4 [10] = experiment: Concentration required to inhibit human immunodeficiency virus-1 induced cytopathicity in MT-4 cells by 50%; format: functional, cell-based
Outline: (§2)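 MT-4 cells infected with HIV-1 (strain HTLV-III_B/LAI) or HIV-2 (strain LAV_ROD). The end point is 50% inhibition of virus-induced cytopathicity.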

CEM-4 [11] = experiment: Inhibitory concentration required to inhibit HIV-induced cytopathicity in CEM-4 cells by 50%; format: functional, cell-based; settings: Homo sapiens
Outline: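 CEM-4 cells infected with HIV-1 (strain HTLV-III_B/LAI). The end point is 50% inhibition of HIV-induced cytopathicity.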

Vero [12] = experiment: Concentration required to reduce reovirus-1 inducted cytopathicity by 50% (Vero cells); format: functional, cell-based; settings: Chlorocebus sabaeus
HeLa [13] = experiment: Concentration required to cause a microscopically detectable alteration of normal Hela cell morphology; format: functional, cell-based; settings: Homo sapiens
E6SM [14] = experiment: Concentration required to reduce herpes simplex virus-2(196) inducted cytopathicity by 50% (E6SM cells); format: functional, cell-based; settings: Homo sapiens; outline: as §1
E6SM [15] = experiment: Concentration required to reduce herpes simplex virus-1TK (KOS) inducted cytopathicity by 50% (E6SM cells); format: functional, cell-based; settings: Homo sapiens; outline: as §1
E6SM [16] = experiment: Concentration required to reduce herpes simplex virus-2(Lyons) inducted cytopathicity by 50% (E6SM cells); format: functional, cell-based; settings: Homo sapiens; outline: as §1
MT4 [17] = experiment: Concentration required to inhibit human immunodeficiency virus-2 induced cytopathicity in MT-4 cells by 50%; format: functional, cell-based; outline: as §2
HEL [18] = experiment: Concentration required to reduce human cytomegalo virus(AD-169) inducted cytopathicity by 50% (HEL cells); format: functional, cell-based; outline: as §1
[19] = tested on: Human immunodeficiency virus 1; experiment: Concentration required to inhibit by 50% human immunodeficiency virus-1 induced syncytium formation upon coculturing persistently HIV-infected HUT-78 cells with MOLT-4 cells; format: functional, organism-based; settings: Human immunodeficiency virus 1, MOLT-4
Outline: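 MOLT-4 (clone 8) cells at 1 × 10^6 cells/mL, cocultured with an equal number of persistently infected HUT-78/HIV-1 or HUT-78/HIV-2 cells across a range of compound concentrations. Giant cells were counted under the microscope after 24 h of cocultivation. The value is the concentration giving 50% inhibition of syncytium formation.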

E6SM [20] = experiment: Concentration required to reduce herpes simplex virus-1TK (F) inducted cytopathicity by 50% (E6SM cells); format: functional, cell-based; settings: Homo sapiens; outline: as §1
CEM-4 [21] = experiment: Concentration required to reduce the viability of uninfected CEM-4 cells by 50%; format: functional; settings: Homo sapiens
Outline: (§3)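 Cytotoxicity in uninfected CEM-4 or MT-4 cells, measured as inhibition of cell growth. The value is the concentration that lowers viability by 50%.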

Vero [22] = experiment: Concentration required to reduce forest virus-inducted cytopathicity by 50% (Vero cells); format: functional, cell-based; settings: Chlorocebus sabaeus
HeLa [23] = experiment: Concentration required to reduce polio-1 virus-inducted cytopathicity by 50% (HeLa cells); format: functional, cell-based; settings: Homo sapiens
Vero [24] = experiment: Concentration required to cause a microscopically detectable alteration of normal Vero cell morphology; format: functional, cell-based; settings: Chlorocebus sabaeus
Vero [25] = experiment: Concentration required to reduce Coxsackie virus-inducted cytopathicity by 50% (Vero cells); format: functional, cell-based; settings: Chlorocebus sabaeus
Vero [26] = experiment: Concentration required to reduce Tacaribe virus-inducted cytopathicity by 50% (Vero cells); format: functional, cell-based; settings: Chlorocebus sabaeus
[27] = tested on: Human immunodeficiency virus 2; experiment: Concentration required to inhibit by 50% human immunodeficiency virus-2 induced syncytium formation upon coculturing persistently HIV-infected HUT-78 cells with MOLT-4 cells; settings: HUT-78, MOLT-4
HeLa [28] = experiment: Concentration required to reduce Coxsackie virus-inducted cytopathicity by 50% (HeLa cells); format: functional, cell-based; settings: Homo sapiens
HEL [29] = experiment: Concentration required to reduce human cytomegalo virus(Davis) inducted cytopathicity by 50% (HEL cells); format: functional, cell-based; outline: as §1
MT4 [30] = experiment: Concentration required to reduce the viability of uninfected MT-4 cells by 50%; format: functional; settings: Homo sapiens; outline: as §3
HEL [31] = experiment: Concentration required to inhibit HEL cell growth by 50%; format: functional, cell-based; settings: Homo sapiens

With O=C(O)CC(SCCCOC[C@H]1O[C@@](COCCCSC(CC(=O)O)C(=O)O)(O[C@H]2O[C@H](COCCCSC(CC(=O)O)C(=O)O)[C@@H](OCCCSC(CC(=O)O)C(=O)O)[C@H](OCCCSC(CC(=O)O)C(=O)O)[C@H]2OCCCSC(CC(=O)O)C(=O)O)[C@@H](OCCCSC(CC(=O)O)C(=O)O)[C@@H]1OCCCSC(CC(=O)O)C(=O)O)C(=O)O (stereo not given in full) the minimum cytotoxic concentration (E6SM [1]) was over 181 µM, the IC50 (HeLa [2]) was over 90 µM and the IC50 (Vero [3]) was over 90 µM. The IC50 (E6SM [4]) was over 181 µM, the IC50 (Vero [5]) was over 90 µM and the IC50 (Vaccinia virus; Orthopoxvirus vaccinia, E6SM) was over 181 µM. It also gave an IC50 (E6SM [6]) of over 181 µM, an IC50 (E6SM [7]) of over 181 µM and an IC50 (E6SM [8]) of over 181 µM. The IC50 (Vero [9]) was over 22 µM, the IC50 (MT4 [10]) was 0.18 µM and the IC50 (CEM-4 [11]) was 3.02 µM. It also gave an IC50 (Vero [12]) of over 90 µM, an IC50 (HeLa [13]) of over 90 µM and an IC50 (E6SM [14]) of over 181 µM. For the same compound, the IC50 (E6SM [15]) was over 181 µM, the IC50 (E6SM [16]) was over 135 µM and the IC50 (MT4 [17]) was 2.89 µM. For the same compound, the IC50 (HEL [18]) was over 22 µM, the IC50 [19] was 22.6 µM and the IC50 (E6SM [20]) was over 181 µM. The CC50 (CEM-4 [21]) was over 45.1 µM, the IC50 (Vero [22]) was over 90 µM and the IC50 (HeLa [23]) was over 90 µM. The IC50 (Vero [24]) was over 90 µM, the IC50 (Vero [25]) was over 90 µM and the IC50 (Vero [26]) was over 22 µM. The IC50 [27] was 22.6 µM, the IC50 (HeLa [28]) was over 90 µM and the IC50 (HEL [29]) was over 22 µM. For the same compound, the CC50 (MT4 [30]) was over 113 µM and the IC50 (HEL [31]) was over 22 µM.
Work on O=S(=O)(O)CCSCCCOC[C@H]1O[C@@](COCCCSCCS(=O)(=O)O)(O[C@H]2O[C@H](COCCCSCCS(=O)(=O)O)[C@@H](OCCCSCCS(=O)(=O)O)[C@H](OCCCSCCS(=O)(=O)O)[C@H]2OCCCSCCS(=O)(=O)O)[C@@H](OCCCSCCS(=O)(=O)O)[C@@H]1OCCCSCCS(=O)(=O)O yielded a minimum cytotoxic concentration (E6SM [1]) of over 203 µM, an IC50 (HeLa [2]) of over 51 µM and an IC50 (Vero [3]) of over 101 µM. It also gave an IC50 (E6SM [4]) of over 203 µM, an IC50 (Vero [5]) of over 101 µM and an IC50 (Vaccinia virus; Orthopoxvirus vaccinia, E6SM) of over 101 µM. The IC50 (E6SM [6]) was over 101 µM, the IC50 (E6SM [7]) was over 101 µM and the IC50 (E6SM [8]) was over 101 µM. It also gave an IC50 (Vero [9]) of over 25 µM, an IC50 (MT4 [10]) of over 127 µM and an IC50 (CEM-4 [11]) of over 50.6 µM. For the same compound, the IC50 (Vero [12]) was over 101 µM, the IC50 (HeLa [13]) was over 101 µM and the IC50 (E6SM [14]) was over 101 µM. It also gave an IC50 (E6SM [15]) of over 101 µM, an IC50 (E6SM [16]) of over 101 µM and an IC50 (MT4 [17]) of over 127 µM. The IC50 (HEL [18]) was over 25 µM, the IC50 [19] was over 127 µM and the IC50 (E6SM [20]) was over 101 µM. For the same compound, the CC50 (CEM-4 [21]) was over 50.6 µM, the IC50 (Vero [22]) was over 101 µM and the IC50 (HeLa [23]) was over 51 µM. For the same compound, the IC50 (Vero [24]) was over 101 µM, the IC50 (Vero [25]) was over 101 µM and the IC50 (Vero [26]) was over 25 µM. For the same compound, the IC50 [27] was over 127 µM, the IC50 (HeLa [28]) was over 51 µM and the IC50 (HEL [29]) was over 25 µM. For the same compound, the CC50 (MT4 [30]) was over 127 µM and the IC50 (HEL [31]) was over 25 µM.
For O=S(=O)(O)CCSCCCOC[C@H]1O[C@@H](OCCCSCCS(=O)(=O)O)[C@H](OCCCSCCS(=O)(=O)O)[C@@H](OCCCSCCS(=O)(=O)O)[C@@H]1OCCCSCCS(=O)(=O)O, the minimum cytotoxic concentration (E6SM [1]) was over 333 µM, the IC50 (HeLa [2]) was over 167 µM and the IC50 (Vero [3]) was over 167 µM. It also gave an IC50 (E6SM [4]) of over 333 µM, an IC50 (Vero [5]) of over 167 µM and an IC50 (Vaccinia virus; e6sm) of over 167 µM. For the same compound, the IC50 (E6SM [6]) was over 333 µM, the IC50 (E6SM [7]) was over 333 µM and the IC50 (E6SM [8]) was over 333 µM. It also gave an IC50 (Vero [9]) of over 42 µM, an IC50 (CEM-4 [11]) of over 83.3 µM and an IC50 (Vero [12]) of over 167 µM. It also gave an IC50 (HeLa [13]) of over 167 µM, an IC50 (E6SM [14]) of over 333 µM and an IC50 (E6SM [15]) of over 333 µM. The IC50 (E6SM [16]) was over 42 µM, the IC50 (MT4 [17]) was over 208 µM and the IC50 (HEL [18]) was over 42 µM. The IC50 [19] was over 208 µM, the IC50 (E6SM [20]) was over 333 µM and the CC50 (CEM-4 [21]) was over 83.3 µM. The IC50 (Vero [22]) was over 167 µM, the IC50 (HeLa [23]) was over 167 µM and the IC50 (Vero [24]) was over 167 µM. The IC50 (Vero [25]) was over 167 µM, the IC50 (Vero [26]) was over 42 µM and the IC50 [27] was over 208 µM. For the same compound, the IC50 (HeLa [28]) was over 167 µM, the IC50 (HEL [29]) was over 333 µM and the CC50 (MT4 [30]) was over 208 µM. The IC50 (HEL [31]) was over 42 µM.
